NS3 helicase inh: HCV NS3 helicase inhibition; NS3 helicase DNA unwinding, Cy5 molecular beacon fluorescence; inhibition, % at 10.9 µM; hit rate 0.56% among 290,000;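 active = inhibition above the mean of all tested compounds plus 3 SD, set per campaign, cut at about 35% in these data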;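 note: 0% = DMSO wells and 100% = thioflavine S control wells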
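Measured by: Cy5 fluorescence, 0 and 60 min reads / Assay system: NS3 helicase fragment of HCV / Control set: low DMSO, high thioflavine S at 110 µM / Times: 1 h reaction at 25 °C, ATP-initiated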
GRK2 aptamer HTS: human GRK2 inhibition via aptamer displacement; hit rate 0.59% among 330,000; inhibition of aptamer binding, % at 10 µM; AID 488847; bead flow cytometry, FAM-aptamer displacement from GRK2;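 active = inhibition of aptamer binding above 40%, roughly 3 SD of noise, on plates passing a quality check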;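 note: median bead fluorescence of bound FAM aptamer so fluorescent compounds give negative values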
DAGLB inh: diacylglycerol lipase beta (human) inhibition. Q8NCG7. HEK293T DAGLB membrane lysate, EnzChek fluorogenic substrate. inhibition, % at 5.17 µM. hit rate 0.059% among 340,000. AID 504411; in the data active = inhibition above about 34%;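 note: 0% = enzyme with vehicle and 100% = wells lacking enzyme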
DNA FID counter-1: fluorescent intercalator displacement, NS3 helicase counter-screen; hit rate 0.17% among 290,000; AID 1845; inhibition, % at 7.9 µM; DNA fluorescent intercalator displacement, fluorescence;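 note: 0% = vehicle and 100% = reference compound; higher means more ethidium bromide displaced from hairpin DNA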
GPR7 antagonist: blocks human GPR7 receptor signaling. P48145. GPR7-expressing cells, fluorescence antagonist assay. inhibition, % at 4.4 µM. hit rate 1.1% among 290,000; in the data active = inhibition above about 16%, passing the limit was not always enough;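 note: cells stimulated with the agonist NPW; 0% = agonist with vehicle and 100% = vehicle without agonist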
Target sequence (P48145 whole entry, looked up): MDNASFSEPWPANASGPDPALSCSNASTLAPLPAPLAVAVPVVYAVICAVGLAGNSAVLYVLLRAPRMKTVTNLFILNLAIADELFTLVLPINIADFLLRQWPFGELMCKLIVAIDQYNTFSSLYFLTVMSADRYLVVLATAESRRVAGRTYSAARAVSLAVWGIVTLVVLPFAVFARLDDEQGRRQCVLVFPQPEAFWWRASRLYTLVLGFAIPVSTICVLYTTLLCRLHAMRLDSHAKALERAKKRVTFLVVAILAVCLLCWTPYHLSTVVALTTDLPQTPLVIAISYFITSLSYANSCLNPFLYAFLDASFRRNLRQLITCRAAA
core dimer inh: HCV core protein dimerization inhibition. TR-FRET GST/Flag-core106 dimerization, 1536-well. inhibition, % at 5 µM. hit rate 0.33% among 300,000;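 active = inhibition above the mean of all tested compounds plus 3 SD, set per screening campaign, cut at about 45% in these data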
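Assay system: GST-tagged and Flag-tagged HCV core protein residues 1-106 / Times: compound-protein-antibody incubation 4 h at 22.5 °C / Signal: time-resolved FRET, ex 340 nm, em 617 and 671 nm / Evaluation: % inhibition based on acceptor/donor emission ratio / Benchmarks: wells lacking GST-core106 and wells with excess unlabelled core106 / Repeats: singlicate, one well per compound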
NS3 hel confirm: HCV NS3 helicase inhibition, confirmation assay; NS3 helicase DNA unwinding, Cy5 molecular beacon fluorescence; hit rate 31% among 1,600; inhibition, % at 10.9 µM; AID 1943; shares compounds with NS3 helicase inh;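 active = inhibition above the mean of all tested compounds plus 3 SD, cutoff set per campaign, cut at about 36% in these data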
DNA FID counter-2: counter-screen for HCV NS3 helicase inhibitors: DNA intercalator displacement; shares compounds with NS3 helicase inh; DNA fluorescent intercalator displacement, fluorescence; inhibition, % at 7.9 µM; hit rate 4% among 1,600;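 note: 0% = vehicle and 100% = reference compound; higher means more displacement of ethidium bromide from the DNA hairpin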
GPR7 antag cf: human GPR7 antagonism, confirmation assay; shares compounds with GPR7 antagonist; hit rate 52% among 2,400; GPR7-expressing cells, calcium fluorescence antagonist mode; AID 1952; inhibition, % at 4.4 µM; in the data active = inhibition above about 24%;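 note: stimulated with the GPR7 agonist NPW; 0% = agonist plus vehicle and 100% = vehicle alone without agonist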
MCHR1 antagonist: counter-screen for GPR7 antagonists: antagonists of human MCHR1. shares compounds with GPR7 antagonist. MCHR1-expressing cells, fluorescence antagonist assay. inhibition, % at 4.4 µM. hit rate 62% among 2,400; in the data active = inhibition above about 22%;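 note: 0% = vehicle with agonist and 100% = vehicle without agonist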
GRK2 confirm 2: human GRK2 inhibition confirmation, cherry pick 2. shares compounds with GRK2 aptamer HTS. inhibition of aptamer binding, % at 10 µM. 360 tested, under 10 active. bead-bound GRK2, FAM-aptamer displacement, flow cytometry;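 active = inhibition of aptamer binding above 40%, about triple the noise seen with nonglowing compounds, on plates passing quality control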;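 note: negative values mostly come from compounds that fluoresce themselves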
FAM quench SP: counter-screen for GRK2 binding hits: quenchers of fluorescent RNA aptamer; shares compounds with GRK2 aptamer HTS; carboxyfluorescein RNA aptamer beads, flow cytometry quenching; stronger effect = lower value; fluorescence response vs DMSO, % at 10 µM; 360 tested, under 10 active;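 active = response vs DMSO under 50%, meaning signal dropped by over half, treated as fluorescence quencher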;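 note: labelled aptamer on streptavidin beads without GRK2 as a quench counter-screen; 100% = bead fluorescence of DMSO wells and lower means quenching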
* = called active by the depositor; · = no result shown. An excerpt weighted towards active compounds, which were near 2.2% of everything screened. Cut-off read from the data, not from the text of the source, unless noted: active = inhibition above about 37%; inactive = the rest.

SMILES	NS3 helicase inh	GRK2 aptamer HTS	DAGLB inh	DNA FID counter-1	GPR7 antagonist	core dimer inh	NS3 hel confirm	DNA FID counter-2	GPR7 antag cf	MCHR1 antagonist	others
CC(C)CC1C(=O)N(Cc2cn(CCC3OCCO3)nn2)CCS(=O)(=O)N1Cc1ccc(-c2ccncc2)cc1 (stereo unspecified)	·	·	1	·	·	·	·	·	·	·
CC(=C\c1ccccc1)/C=C1/SC(=S)N(CCCC(=O)O)C1=O	59*	0	11	-33	39*	·	61*	-10	20	17
O=C1/C(=C\c2cc(Cl)c(O)c(Cl)c2)SC(=S)N1Cc1ccccc1	41*	0	-64	-1	60*	·	66*	34	100*	111*
Cc1ccc(-c2csc(NC(=O)c3ccc(Br)cc3)c2C(=O)O)cc1	42*	0	24	-8	40*	20	69*	-1	62*	46*
Cc1cc(O)c(C(C)C)cc1C1(c2cc(C(C)C)c(O)cc2C)OC(=O)c2ccccc21	-5	2	-6	-18	28	12	·	·	17	14
COc1ccc2c(-c3ccccc3)cc(=S)[nH]c2c1	-1	6	-4	-11	0	9	·	·	·	·
COc1ccccc1/C=C/C(=O)OCc1nc2ccccc2c(=O)[nH]1	-6	4	-3	-19	6	8	·	·	·	·
CCOC(=O)c1c(NC(=O)CCS(=O)(=O)c2ccccc2)sc2c1CCN(C(C)C)C2	0	0	0	25	10	-12	·	·	·	·
O=C(C(Cc1ccccc1)n1cccc1)N1CCN(Cc2ccccc2)CC1 (stereo unspecified)	42*	0	-6	-17	25*	11	-9	14	21	12
O=C(CSc1nnc(-c2ccc(O)cc2)n1-c1ccccc1)CC(=O)Nc1ccccc1	37*	92*	8	-18	-6	11	-12	-57	·	·	GRK2 confirm 2=-19;FAM quench SP=102
CCOC(=O)CCN(Cc1ccccc1)S(=O)(=O)c1csc(C(N)=O)c1	-4	0	0	-27	-5	2	·	·	·	·
Cc1cc(=O)n2c(c1C#N)SC1CCCCC12O (stereo unspecified)	55*	0	-1	0	4	7	-12	0	·	·
CCCN(C)C[C@H]1Oc2cc(C#Cc3ccc(F)cc3)ccc2S(=O)(=O)N([C@H](C)CO)C[C@@H]1C	·	·	-6	·	·	·	·	·	·	·
COc1ccccc1-n1ccnc(SCC(=O)NCc2ccccc2Cl)c1=O	·	3	-6	·	·	1	·	·	·	·
O=C(CN1CCOc2ccccc21)NC1CCCCCCC1	62*	3	0	-22	25*	-1	-16	-27	7	5
O=C(Nc1cccc2ccccc12)c1ccc([N+](=O)[O-])cc1	41*	1	-2	-15	42*	-3	-12	15	6	18
CCOc1ccc(C(=O)OCC(=O)N(Cc2ccccc2)Cc2ccccc2)cc1OC	·	0	-5	·	·	·	·	·	·	·
OC(CNC1Cc2ccccc2C1)COc1ccc(F)cc1 (stereo unspecified)	37*	0	3	19	22*	1	0	27	5	-4
O=C(N/N=C/c1cc([N+](=O)[O-])ccc1O)c1cccc2ccccc12	40*	0	14	4	27*	4	-25	3	5	7
CCOc1cc(C2C(C(=O)c3ccco3)=C(O)C(=O)N2CC2CCCO2)ccc1O (stereo unspecified)	-4	2	-1	-7	-8	4	·	·	·	·
Cc1cc(/C=C2\SC(=S)NC2=O)c(C)n1C1CC1	76*	1	10	-10	1	-6	36*	28	·	·
Cc1cc(C)c(N2C(=O)CC(Sc3ccccc3N)C2=O)c(C)c1 (stereo unspecified)	·	·	0	·	·	·	·	·	·	·
O=C(Nc1cc(C(F)(F)F)ccc1N1CCOCC1)C1Cc2ccccc2CN1C(=O)c1ccco1 (stereo unspecified)	57*	0	-1	-50	40*	7	-7	-23	·	·
C/C(=N/NC(=O)CNc1ccc(C)cc1)c1ccc(Cl)cc1	1	0	-1	-3	-4	10	·	·	·	·
CC(C)CN(CC(C)C)C(=S)Nc1ccc(Cl)cc1	-2	3	-3	-4	-2	-1	·	·	·	·
SMILES	NS3 helicase inh	GRK2 aptamer HTS	DAGLB inh	DNA FID counter-1	GPR7 antagonist	core dimer inh	NS3 hel confirm	DNA FID counter-2	GPR7 antag cf	MCHR1 antagonist	others
CS(=O)(=O)c1ccc(Cl)c(NC(=O)COC(=O)Cc2c[nH]c3ccccc23)c1	·	0	2	·	·	1	·	·	·	·
Cc1ccc(-c2ccc(C3C(C#N)=C(N)Oc4n[nH]c(C)c43)o2)cc1 (stereo unspecified)	40*	1	2	-14	26*	-1	-25	8	49*	72*
Oc1ccc(-c2csc(Nc3cccc4ccccc34)n2)cc1O	42*	0	8	8	1	-11	-21	12	·	·
CC(=O)Nc1ccc(NC(=O)c2nc(S(=O)(=O)Cc3ccccc3)ncc2Cl)cc1	-3	0	1	-6	3	4	·	·	·	·
CCN(CC)C(=O)COC(=O)c1cc(-c2ccc(OC)cc2)nc2ccccc12	-10	0	-4	-21	18	6	·	·	·	·
Cc1cc(C)c(NC(=O)CN(C)C(=O)C2CC(=O)N(c3cccc4ccccc34)C2)c(C)c1 (stereo unspecified)	·	3	-2	·	·	·	·	·	·	·
CCC(C)[C@H](NC(=O)C1(c2ccccc2)CCN(C(=O)OC(C)(C)C)CC1)C(=O)N[C@@H](C(=O)O)c1ccccc1 (stereo partly specified)	47*	0	4	-19	27*	2	25	-18	1	2
CC(=O)Oc1ccc(C(=O)Nc2cccc(-c3nnc(-c4ccco4)o3)c2)cc1	51*	0	-1	1	1	7	16	-20	·	·
O=C(N/N=C/c1ccccc1)c1ccc(NC(=O)c2ccc(F)cc2)cc1	38*	0	6	-20	9	-1	-9	1	·	·

Bioassay records from PubChem.
